These results are taken from ChEMBL document CHEMBL2311534, “Synthesis and antiplasmodial evaluation of novel (4-aminobutyloxy)quinolines” (Bioorg Med Chem Lett, 2013).

Where only a bound is given, the exact number is not on record here.

Data set [1] has as its system Plasmodium falciparum. Briefly: Antiplasmodial activity against erythrocyte form of chloroquine-sensitive Plasmodium falciparum D10 by parasite lactate dehydrogenase assay. The class given is functional, organism-based. The essentials: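 Asexual erythrocyte-stage cultures were maintained by a modified Trager–Jensen method. Samples were made as 20 mg/mL stocks in 100% DMSO and diluted in complete medium. The top test concentration was 100 µg/mL, with twofold serial dilution to 10 concentrations (lowest 0.2 µg/mL). Growth was read by parasite lactate dehydrogenase assay in triplicate on one occasion. IC50 came from full dose-response curves.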

A short description of data set [2]: Selectivity index, ratio of IC50 for CHO cells to IC50 for chloroquine-sensitive Plasmodium falciparum D10. It is filed as toxicity, cell-based. The following applies: hamster, read-out: Ratio IC50. The essentials:
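Computed as IC50 from the CHO MTT assay divided by IC50 from the D10 pLDH assay. Both IC50 values came from full dose-response curves, each run in triplicate on one occasion.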

Data set [3] deals with Plasmodium falciparum. Put plainly: Antiplasmodial activity against erythrocyte form of chloroquine-resistant Plasmodium falciparum Dd2 by parasite lactate dehydrogenase assay. The class given is functional, organism-based. The gist of the method:
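Continuous culture of asexual erythrocyte stages (modified Trager–Jensen); growth read by parasite lactate dehydrogenase assay (modified Makler). Samples from 20 mg/mL DMSO stock, diluted in complete medium; full dose-response, twofold serial dilutions from 100 µg/mL to 0.2 µg/mL (10 concentrations); chloroquine reference. Triplicate on one occasion; IC50 from non-linear curve fitting.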

For data set [4], the system named is Plasmodium falciparum. Put plainly: Resistance index, ratio of IC50 for chloroquine-resistant Plasmodium falciparum Dd2 to IC50 for chloroquine-sensitive Plasmodium falciparum D10. The class given is functional.
The subject of another data set is CHO. Put plainly: Cytotoxicity against CHO cells by MTT assay. The class given is cell-based. To be noted: Cricetulus griseus. The essentials:
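CHO cell growth and survival was read colorimetrically with MTT. Samples were diluted in complete medium on the day of testing as 10-fold serial dilutions to 6 concentrations (100 down to 0.001 µg/mL). Emetine served as reference. Tests were run in triplicate on one occasion. IC50 was obtained by non-linear dose-response curve fitting.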
On the technique in general: Tetrazolium dyes change colour on reduction, which living cells bring about.

Regarding `CCN(CC)CCCCOc1cccc2cccnc12`, in the data set with Plasmodium falciparum [1], 49.2 µM corresponded to half-maximal inhibition (IC50). Still for that read-out and setting: for `CCN(CC)CCCCOc1ccc(Cl)c2cccnc12` the value was 17.2 µM; for `CCN(CC)CCCCOc1c(I)cc(Cl)c2cccnc12`, 9.02 µM. On the same count and under the same terms, in the case of `CCN(CC)CCC(C)COc1cccc2cccnc12` (configuration not stated) it was 100 µM; in that of `CCN(CC)CCC(C)COc1c(Cl)cc(Cl)c2cccnc12` (configuration not stated), 8.08 µM. Turning to `CCN(CC)CCC(C)COc1c(Cl)cc(Cl)c2ccc(C)nc12` (configuration not stated), the selectivity ratio in data set [2] is 57. The IC50 in the data set on Plasmodium falciparum [3] amounted to 0.68 µM; with Plasmodium falciparum [1], 3.95 µM; in the data set on CHO it was 224 µM. Also, the “Ratio IC50” value in the data set with Plasmodium falciparum [4] is listed as 0.17. As to `CCN(CC)CCC(C)COc1c(I)cc(Cl)c2cccnc12` (configuration not stated), in the data set with Plasmodium falciparum [1], the concentration for half-maximal inhibition (IC50) came to 13 µM. This counts as double-digit micromolar. Still for that read-out and setting: in the case of `CCN(CC)CCC(C)COc1c(I)cc(I)c2cccnc12` (configuration not stated) it was 13.9 µM.

For the compound `CCN(CC)CCC(C)COc1c(Br)cc(Br)c2cccnc12` (configuration not stated), 8.65 µM corresponded to half-maximal inhibition in the data set on Plasmodium falciparum [1] (IC50). `CCN(CC)CCCCOc1ccc2ncccc2c1` returned a concentration for half-maximal inhibition (IC50) in the data set with Plasmodium falciparum [1] of 6.02 µM. The compound `CCN(CC)CCCCOc1cccc2ncccc12` yielded an IC50 with Plasmodium falciparum [1] of 10.2 µM. Compared with the last compound, the IC50 is about 1.7-fold higher. The same measure, in the same setting: in the case of `Clc1ccc(CNCCCCOc2ccc(Cl)c3cccnc23)cc1` it was 9.99 µM; in that of `CC(CCNCc1ccc(Cl)cc1)COc1cccc2cccnc12` (configuration not stated), 5.64 µM. As to `Cc1ccc2c(Cl)cc(Cl)c(OCC(C)CCNCc3ccc(Cl)cc3)c2n1` (configuration not stated), the selectivity ratio in data set [2] was 2. Besides, the IC50 came out at 0.26 µM in the data set on Plasmodium falciparum [3], 2.44 µM in the data set with Plasmodium falciparum [1] and 4.11 µM in the data set with CHO. Besides, the “Ratio IC50” value in the data set with Plasmodium falciparum [4] stood at 0.11. The compound `CC(CCNCc1ccc(Cl)cc1)COc1c(I)cc(I)c2cccnc12` (configuration not stated) gave a half-maximal inhibitory concentration (IC50) in the data set on Plasmodium falciparum [1] of 9.15 µM. Consider `Clc1ccc(CNCCCCOc2ccc3ncccc3c2)cc1`, for which the selectivity ratio in data set [2] is 29. The IC50 in the data set with Plasmodium falciparum [3] was greater than 1 µM; in the data set with Plasmodium falciparum [1], 7.29 µM; with CHO it was 211 µM. For `Clc1ccc(CNCCCCOc2cccc3ncccc23)cc1`, in data set [2], the selectivity ratio was determined as 34. In addition, the figures for the IC50 in the data set with Plasmodium falciparum [1] and in the data set with CHO were 7.01 µM and 237 µM, respectively. For the compound `CC(CCNCc1ccc(Cl)cc1)COc1cccc2ncccc12` (configuration not stated), 23.1 µM corresponded to half-maximal inhibition in the data set with Plasmodium falciparum [1] (IC50). That is a double-digit micromolar value. Regarding `CCN(CC)CCC(C)Cc1cc(Cl)c2cccnc2c1O` (configuration not stated), the selectivity ratio in data set [2] was 5. Moreover, the IC50 with Plasmodium falciparum [3] was determined as 0.15 µM; in the data set on Plasmodium falciparum [1], 1.01 µM; in the data set with CHO it was 4.8 µM. Moreover, the “Ratio IC50” value in the data set with Plasmodium falciparum [4] is given as 0.15. `CC[C@H]1CN2CCc3cc(OC)c(OC)cc3[C@@H]2C[C@@H]1C[C@H]1NCCc2cc(OC)c(OC)cc21` [EMETINE] displayed an IC50 with CHO of 0.17 µM.

As usually defined, the IC50 is the concentration that gives 50% inhibition. A higher IC50 goes with weaker potency.
